97 compounds from ChEMBL document CHEMBL4513216, “Probing the Open Global Health Chemical Diversity Library for Multistage-Active Starting Points for Next-Generation Antimalarials” (ACS Infect Dis, 2020) can be followed below.

A short description of the data set: Toxicity liver stage against HepG2, at 10uM. Type of data set: cell-based. More on the design: test concentration 10 uM, cell line HepG2-A16-CD81EGFP. The note with it: human, HepG2-A16-CD81EGFP cells; read-out: INHIBITION
In outline:
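Uninfected HepG2-A16-CD81EGFP cells, 3 × 10^3 per well, 1536-well, plated on prespotted compound at 10 μM final, parasite-free screening media added to match infected plates; puromycin 10 μM positive, DMSO 0.5% negative; run in parallel with 48 h PbLuc assay at 37 °C, 5% CO2; viability by CellTiter-Glo luminescence, normalized to controls.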
Consider `Cc1cc2ncn(C(=O)N3CCCC3)c2cc1C`, for which the cytotoxicity at 10 µM was -6.01%.
For the compound `COc1ccc(-c2n[nH]cc2CN2CCSCC2)c(OC)c1`, the cytotoxicity at 10 µM worked out at 6.4%.
With `CC(C)(C)CNC[C@H]1Cn2ccnc2CO1`, the cytotoxicity at 10 µM is -6.17%.
As to `O=C1CO[C@H]2CN(C3CCOCC3)C[C@H]2N1Cc1ccncc1`, the cytotoxicity at 10 µM came out at 5.89%.
`CN1Cc2cc(F)ccc2N(CC(C)(C)O)CCC1=O`: the cytotoxicity at 10 µM was -2.02%.
The figure for `CC(C)(C)CC(=O)N1[C@@H](c2ccco2)[C@@H](CO)C[C@]12CCCCNC2=O` is 0.122%.
For `CCNC(=O)N1CC2=CC(C)(C)COc3ccc(OC)c(c32)C1`, the cytotoxicity at 10 µM was found to be 8.47%.
For the compound `CC(C)CCc1n[nH]c(C(=O)O)c1I`, the cytotoxicity at 10 µM is -1.93%.
`COCC(C)NC(=O)c1cn(C(C)C)cc2c(=O)[nH]nc1-2` (configuration not stated): the cytotoxicity at 10 µM is -12.6%.
`O=C(Nc1nc2c(s1)CN(C(=O)NCc1cccs1)CC2)C1CC1`: the cytotoxicity at 10 µM is -0.707%.
The figure for `O=C(c1nnn(-c2ccccc2Cl)c1-c1ccccn1)N1CCSCC1` is 4.92%.
As for `CC(C)CC(=O)N1CCN(c2cc(N(C)C)cnn2)CC1`, the cytotoxicity at 10 µM was 4.17%.
For `CCOc1ccc(NC(C)=O)cc1S(=O)(=O)Nc1nnc(C)s1`, the cytotoxicity at 10 µM is -17.6%.
For the compound `CC(=O)NCCOc1c(Cl)cccc1Cl`, the cytotoxicity at 10 µM was -8.87%.
Then `NC(=O)CN1C[C@@H](c2ccccc2F)[C@@]2(CCCCC(=O)N2)C1`, with 7.04%; and `COc1ccc(CN(C)Cc2ccnc(C3CCCO3)n2)cc1` (configuration not stated), with 7.67%; and `Cc1nn(C)cc1-c1cc(C(=O)NCC(C)(C)c2cccc(F)c2)n[nH]1`, with 0.68%.
The figure for `O=C(O)c1ccccc1-n1cc(CN2CCC(c3cc[nH]n3)C2)cn1` (configuration not stated) is 1.1%; for `CNc1cc(C2CCCN2C(=O)CCc2ccccc2F)ccn1` (configuration not stated) it is -2.01%.
On to `Cc1ccccc1CN1CCCC1c1cncc(Nc2nncs2)n1` (configuration not stated), for which the cytotoxicity at 10 µM was 1.66%.
`CCC(=O)N1CCN(C)C(=O)C(Cc2ccccc2-c2cccs2)C1` (configuration not stated): the cytotoxicity at 10 µM amounted to 4.89%.
Regarding `O=C(Cn1c(C(F)F)cc2cccnc21)NC1CCCC1`, the cytotoxicity at 10 µM was -22.2%.
On to `Cn1ccnc1CN1CC[C@H](O)[C@@H](n2ccc(=O)[nH]c2=O)CC1`, for which the cytotoxicity at 10 µM was -9.31%.
Regarding `Cc1ccc(CC2CCCN(S(C)(=O)=O)C2)nc1` (configuration not stated), the cytotoxicity at 10 µM is -8.58%.
In the case of `O=C(NC1(C(=O)O)CCCC1)C1Cc2cc(F)ccc2O1` (configuration not stated), the cytotoxicity at 10 µM is -0.183%.
In the case of `CC1(C)CN(Cc2ccncc2)CCS1(=O)=O`, the cytotoxicity at 10 µM is -4.95%.
`CC(C)CC(=O)NCC(O)c1c(F)cccc1F` (configuration not stated): the cytotoxicity at 10 µM is -2.24%.
`Nc1nccnc1C(=O)NC1CCCN(Cc2c(F)cccc2F)C1` (configuration not stated): the cytotoxicity at 10 µM was -2.14%.
For the compound `CN(CCCNC(=O)c1ccc(C#N)cc1)CC(F)(F)F`, the cytotoxicity at 10 µM amounted to 5.12%.
As to `CC(=O)c1c(F)cccc1NC1CCN(C(=O)CC(C)C)CC1`, the cytotoxicity at 10 µM was found to be 22.6%.
Take `COCc1nccc(C2CCCN(Cc3ccc(C#N)cc3F)C2)n1` (configuration not stated): the cytotoxicity at 10 µM came out at 27.3%.
The figure for `O=C(C1CC(=O)N(c2ccccc2Br)C1)N1CCCCCC1` (configuration not stated) is 8.52%; for `Cc1c(CC(=O)N2CCN(C(C)C)CC2)nnn1-c1ccccc1` it is -3.64%.
Take `COCCc1noc(CN2CCCC2c2noc(C(C)C)n2)n1` (configuration not stated): the cytotoxicity at 10 µM is -11.5%.
Regarding `Cc1ccc(C(=O)N(C)Cc2cc(Br)cs2)cn1`, the cytotoxicity at 10 µM stood at 9.06%.
As for `CS(=O)(=O)c1ccc(C(=O)N2CCCC(n3cncn3)C2)o1` (configuration not stated), the cytotoxicity at 10 µM came to 7.85%.
As to `O=C(CCc1ccccn1)N1CCCC(N2CCNC2=O)C1` (configuration not stated), the cytotoxicity at 10 µM is 6.99%.
`CN(CC1(O)CCCC1)C(=O)c1cccc(Nc2cnccn2)c1`: the cytotoxicity at 10 µM was -4.27%.
With `O=C(NC1CCCN(c2ccc(OC(F)F)cc2)C1)c1c[nH]nn1` (configuration not stated), the cytotoxicity at 10 µM turned out to be 24.8%.
The figure for `CN(CC(=O)Nc1cccc(F)c1)Cc1nc(N)nc(N(C)C)n1` is -6.13%; for `CSCC(C)(O)CNc1cccc(F)c1C(C)=O` (configuration not stated) it is 2.19%; for `COc1ccc(CN2CCN(C(C)=O)CC2)cc1SC(F)(F)F` it is 7.31%.
Take `Cc1nnc2n1CC(CNc1ncnc3ccccc13)CC2` (configuration not stated): the cytotoxicity at 10 µM is -40%.
Regarding `COCCN(Cc1ccco1)Cc1nc(-c2ccsc2)no1`, the cytotoxicity at 10 µM stood at 1.02%.
Turning to `Cc1ccc(OCCSCCn2nc3ccccn3c2=O)cc1`, the cytotoxicity at 10 µM was 7%.
Take `N#CC1(NC(=O)c2ccc(-c3nc(C4CC4)n[nH]3)cc2)CCSC1` (configuration not stated): the cytotoxicity at 10 µM stood at 4.39%.
The figure for `CS(=O)(=O)NCCCNC(=O)c1cccnc1O` is -17.7%.
Take `CCOC(C)c1nc(CN2CCN(c3nccc(C)n3)CC2)cs1` (configuration not stated): the cytotoxicity at 10 µM is -8.89%.
On to `CCOc1cccc(NS(=O)(=O)c2cc(C)c(C(=O)O)s2)c1`, for which the cytotoxicity at 10 µM was -5.28%.
The figure for `O=C(NC1CCCC1)NC1CCC(C(=O)N2CCSCC2)CC1` (configuration not stated) is 3.58%; for `COCCc1noc(CNC2CCCN(c3cccnn3)C2)n1` (configuration not stated) it is -13.7%; for `Cc1ccsc1CN(C)C(=O)Cn1nc(-c2ccc(F)cc2)oc1=O` it is 1.31%.
Turning to `Cc1ccc(OCCC(=O)NC2CCc3nccn3C2)cc1` (configuration not stated), the cytotoxicity at 10 µM was -8.15%.
In the case of `CS(=O)(=O)c1ccc(OCCNCc2cccc(F)c2)cc1`, the cytotoxicity at 10 µM is -9.06%.
As to `COCC1c2nnn(C)c2CCN1C(=O)COc1ccccc1C` (configuration not stated), the cytotoxicity at 10 µM is -100%.
On to `Cn1ccc(C(=O)NC2CCC23CCN(C(=O)C2CCOCC2)CC3)c1` (configuration not stated), for which the cytotoxicity at 10 µM is -81.4%.
`Cn1cc(CN2CC[C@H](O)[C@@H]2Cc2ccncc2)cn1`: the cytotoxicity at 10 µM was 3.6%.
Turning to `CC(=O)N1CCC2(CCCN(C(=O)c3ccccc3)C2)C1` (configuration not stated), the cytotoxicity at 10 µM is 9.52%.
For the compound `O=C1NCC2(CCCN(C(=O)c3csc(-c4cccs4)n3)C2)O1` (configuration not stated), the cytotoxicity at 10 µM is 0.55%.
Then `COc1ncc(C(=O)N(Cc2cnn(C)c2)C(C)C)cn1`, with 4.23%; and `CCc1ccccc1CN1CCn2nc(CNC(C)=O)cc2C1`, with 5.18%.
Take `NC(=O)c1cc2c(nc1-c1ccc3c(c1)CCO3)CCC2`: the cytotoxicity at 10 µM was -11.3%.
In the case of `O=C(c1cscn1)N1CCCCC1c1nc2cc(F)ccc2[nH]1` (configuration not stated), the cytotoxicity at 10 µM was determined as 7.59%.
`CCc1ccc(CN(CCN(C)C)Cc2ccc(C)s2)nc1`: the cytotoxicity at 10 µM is -43%.
For the compound `CCc1nc(CC2CN(c3ncnc4nc(C)cc(C)c34)CCO2)no1` (configuration not stated), the cytotoxicity at 10 µM is -5.79%.
Take `CN(Cc1nc(Cc2cccc(C(F)(F)F)c2)no1)C1CCOCC1`: the cytotoxicity at 10 µM came out at 6.39%.
Take `Cc1nc(CC(C)C)cc(C(=O)N2C[C@@H](N(C)C)[C@H](C(C)C)C2)n1`: the cytotoxicity at 10 µM stood at 9.26%.
Take `CN(C)C(=O)N1CCC(C(=O)N2CCOC(CC3CCCCC3)C2)CC1` (configuration not stated): the cytotoxicity at 10 µM is 21.3%.
Take `CCCc1cc(N2CCC(NC3CCOCC3)CC2)nc(C)n1`: the cytotoxicity at 10 µM was 5.27%.
Then `CCCc1cc(C(=O)N2C[C@H]3CCC[C@@]3(CO)C2)[nH]n1`, with 10.4%.
As for `Cc1nnc(CN2CCN(C)C3(CCNC(=O)CC3)C2)s1` (configuration not stated), the cytotoxicity at 10 µM is -8.22%.
Take `COCCN(Cc1nccs1)c1nc2c(s1)c(C)nn2C`: the cytotoxicity at 10 µM is -47.6%.
For the compound `CCNC(=O)c1cc(OC)c(OC)cc1N(C)S(C)(=O)=O`, the cytotoxicity at 10 µM was 1.56%.
Turning to `Cc1cc(C)n(C(=O)Cn2nc(C)c(I)c2C)n1`, the cytotoxicity at 10 µM was -6.52%.
For the compound `CCn1cc(N)c(-c2nnc3n2CCCC3)n1`, the cytotoxicity at 10 µM is -8.72%.
Take `Cn1cc(-c2cc(C(F)(F)F)n(CCCN)n2)cn1`: the cytotoxicity at 10 µM is -6.11%.
As to `NC(=O)C1CCN(C(=O)NCCNc2ccccn2)CC1`, the cytotoxicity at 10 µM was -12.8%.
For `CC(C)c1nnc(CN2CCCC(Cn3cncn3)C2)o1` (configuration not stated), the cytotoxicity at 10 µM is -3.39%.
For `Cc1cc(NC(=O)CN2CCn3c(nnc3C(C)C)C2)n(C)n1`, the cytotoxicity at 10 µM was -5.39%.
Turning to `CC(NCc1ccsc1)c1ccc2c(c1)NC(=O)CO2` (configuration not stated), the cytotoxicity at 10 µM was -7.6%.
With `COC(=O)c1cc(C(=O)N2CCC(C)CC2)n(-c2ccccc2)n1`, the cytotoxicity at 10 µM stood at 0.103%.
As to `Cc1cccc2c1CCN(c1cc(N3CCCC3CO)ncn1)C2` (configuration not stated), the cytotoxicity at 10 µM was -3.44%.
The figure for `Cn1cc(C(=O)NC2CCN(C(=O)NCCSC(F)(F)F)CC2)cn1` is 2.36%; for `CCc1nc(CN(Cc2cccs2)CC2CCCO2)no1` (configuration not stated) it is 2.26%.
On to `O=C(c1cccnc1N1CCOCC1)N1CCCC1Cn1cccn1` (configuration not stated), for which the cytotoxicity at 10 µM is -2.53%.
The figure for `CCC(C)[C@H](N)c1nnc(SCC(=O)Nc2cc(C)ccc2C)o1` (some centres not stated) is -12.7%; for `Cc1cc(C(=O)N2CCN(C)CC2)nn1CC(=O)NCc1cccs1` it is -5.83%; for `COc1ccc(CN(Cc2cccnc2)CC2CCCO2)c(OC)c1` (configuration not stated) it is 1.13%.
As for `c1nc2c(c(C3CC3)n1)CCN(Cc1ccc3c(c1)OCO3)CC2`, the cytotoxicity at 10 µM is -17.1%.
Then `O=C(c1ccco1)N1CC[C@@H]2CN(C3CCOCC3)CCO[C@@H]2C1`, with -112%.
For `Brc1ccc(CNCc2nnc3n2CCCCC3)s1`, the cytotoxicity at 10 µM is -0.254%.
As for `c1cnc(NC[C@@H]2CCC[C@@H]3CN(Cc4cccnc4)C[C@@H]32)nc1`, the cytotoxicity at 10 µM is -14.3%.
As to `CN(C)CCO[C@@H]1CC[C@H]2[C@H]1OCCN2C(=O)COc1ccccc1`, the cytotoxicity at 10 µM is -4.84%.
For `c1cncc(COCc2nnc3n2CCN(Cc2ccsc2)C3)c1`, the cytotoxicity at 10 µM is -21.6%.
Consider `CN(Cc1ccccn1)C1CCC[C@@H]2CN(CC3CC3)C[C@H]12` (some centres not stated), for which the cytotoxicity at 10 µM was -113%.
Consider `CCCn1nccc1NC(=O)CN1CCOC(Cn2cc(C)cn2)C1` (configuration not stated), for which the cytotoxicity at 10 µM came out at 1.88%.
`O=C(NCC1CCCCC1)N1C[C@@H]2C[C@H](C(=O)N3CCOCC3)[C@H](C1)O2`: the cytotoxicity at 10 µM is -99.4%.
